Measured values published in ChEMBL document CHEMBL4325899, “Synthesis and photocytotoxic activity of [1,2,3]triazolo[4,5-h][1,6]naphthyridines and [1,3]oxazolo[5,4-h][1,6]naphthyridines” (Eur J Med Chem, 2019).
The source made the active and inactive calls. The calls are words filed in the database; no cut-off is given here.

Assays:
A-375 [1] = assay: Phototoxicity index, ratio of CC50 for human A375 cells to EC50 for human A375 cells under UV irradiation at 1.5 J/cm2
MCF7 [2] = assay: Induction of mitochondrial dysfunction in human MCF7 cells assessed as organelle swelling at 2 uM after 120 mins in presence of UV irradiation by Mitotracker Orange CMTM-ROS staining-based confocal microscopic analysis; type: functional, cell-based
Procedure, shortened: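 MCF7 cells (4x10⁵) were plated on glass slides for 24 h. They were then loaded with MitoTracker Orange CMTM-ROS (150 nM) for 45 min in phenol-red-free, serum-free medium, before 2 µM compound and UV photoactivation. Cells were fixed in 2% PFA 20 min or 2 h after UV and imaged confocally (ex 543 nm, em 560–620 nm). PMA (400 nM) served as ROS-inducer control.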

HT-29 = assay: Phototoxicity index, ratio of CC50 for human HT-29 cells to EC50 for human HT-29 cells under UV irradiation at 1.5 J/cm2
[3] = Dark toxicity against human MCF7 cells preincubated for 5 mins followed by compound washout and measured after 72 hrs by MTT assay; type: cell-based
Procedure, shortened: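 Cells were plated and allowed to attach overnight. Compounds were diluted in DMSO (0.5% final), with each concentration in triplicate, and applied for 5 min. Cells were then washed in PBS and given fresh medium. Without irradiation, cells were held 72 h at up to 50 μM. MTT (5 mg/mL stock) was added for 4 h, crystals were dissolved in SDS/HCl overnight, and absorbance was read at 540 nm. CC50 is the concentration killing 50% of cells, taken as the mean of at least three experiments.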

MCF7 [4] = assay: Phototoxicity index, ratio of CC50 for human MCF7 cells to EC50 for human MCF7 cells under UV irradiation at 1.5 J/cm2
MCF7 [5] = assay: Cell cycle arrest in human MCF7 cells assessed as accumulation of cells at G0/G1 phase at EC50 after 24 hrs under UV-irradiation by propidium iodide staining-based flow cytometric analysis (reference value: 44.2%); type: functional
[6] = Drug localization in cytoplasm of human MCF7 cells assessed as punctate formation at 2 uM measured within 10 mins by confocal microscopic analysis; type: ADME, subcellular; conditions: mcf7, 10 min
[7] = Selectivity index, ratio of EC50 for human MCF10A cells under UV irradiation at 1.5 J/cm2 to EC50 for human HT-29 cells under UV irradiation at 1.5 J/cm2; type: toxicity; conditions: MCF10A cells versus HT-29 cells, read-out: Ratio EC50
Procedure, shortened: (§1)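 SI is the EC50 under irradiation in non-tumor MCF10A cells divided by the EC50 under irradiation in the tumor line. Both were MTT read-outs 72 h after 1.5 J/cm² at 365 nm.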

MCF7 [8] = assay: Induction of ROS generation in human MCF7 cells at 0.5 to 2 uM preincubated for 30 mins followed by irradiation at 1.5 J/cm2 for 2 hrs in presence of NAC by H2DCFDA probe-based fluorescence assay; type: functional, cell-based
Procedure, shortened: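 This is the DCF assay in MCF7 cells run as for irradiated samples (30 min compound, 10 µM H2DCFDA, 1.5 J/cm²). Before treatment, cells were pre-incubated with N-acetylcysteine at […]. Fluorescence was read 2 h after light exposure, relative to irradiated untreated controls, with three independent experiments.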

MCF7 [9] = assay: Cell cycle arrest in human MCF7 cells assessed as accumulation of cells at G0/G1 phase at EC75 after 24 hrs under UV-irradiation by propidium iodide staining-based flow cytometric analysis (reference value: 44.2%); type: functional
MCF7 [10] = assay: Cell cycle arrest in human MCF7 cells assessed as accumulation of cells at G2/M phase at EC75 after 24 hrs under UV-irradiation by propidium iodide staining-based flow cytometric analysis (reference value: 26.3%); type: functional
MCF-10A = assay: Phototoxicity against human MCF10A cells preincubated for 5 mins followed by compound washout and subsequent UV irradiation at 1.5 J/cm2 for 5 mins measured after 72 hrs by MTT assay; type: cell-based; conditions: light or radiation study
Procedure, shortened: (§2)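 Compounds were diluted in DMSO (0.5% final), applied in triplicate for 5 min, then washed out with PBS. After medium removal, cells were irradiated on ice for 5 min at 365 nm (1.5 J/cm²) and then kept 72 h at 37 °C. Viability was read by MTT at 540 nm and expressed relative to 0.5% DMSO controls given the same treatment. EC50 is the concentration killing 50%, as the mean ± SD of at least three experiments.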

MCF7 [11] = assay: Cell cycle arrest in human MCF7 cells assessed as accumulation of cells at subG1 phase at EC75 after 24 hrs under UV-irradiation by propidium iodide staining-based flow cytometric analysis (reference value: 4.8%); type: functional
A-375 [12] = assay: Phototoxicity against human A375 cells preincubated for 5 mins followed by compound washout and subsequent UV irradiation at 1.5 J/cm2 for 5 mins measured after 72 hrs by MTT assay; type: functional, cell-based; conditions: A-375, light or radiation study; procedure, shortened: as §2
MCF7 [13] = assay: Cell cycle arrest in human MCF7 cells assessed as accumulation at G0/G1 phase at EC25 after 24 hrs under UV-irradiation by propidium iodide staining-based flow cytometric analysis (reference value: 44.2%); type: functional
[14] = Selectivity index, ratio of EC50 for human MCF10A cells under UV irradiation at 1.5 J/cm2 to EC50 for human A375 cells under UV irradiation at 1.5 J/cm2; type: toxicity; conditions: MCF10A cells versus A375 cells, read-out: Ratio EC50; procedure, shortened: as §1
MCF7 [15] = assay: Induction of lysosomal activation in human MCF7 cells at 2 uM after 20 mins in presence of UV irradiation by Lysotracker Green DND 26 staining-based confocal microscopic analysis; type: functional, cell-based
Procedure, shortened: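 MCF7 cells (4x10⁵) on glass slides were loaded with LysoTracker Green DND-26 (175 nM) for 45 min in phenol-red-free, serum-free medium, before 2 µM compound with or without UV activation. Cells were fixed in 2% PFA 20 min or 2 h after UV and imaged confocally (ex 488 nm, em 500–530 nm). Controls were untreated cells with and without irradiation, and cells given PMA (400 nM).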

MCF7 [16] = assay: Cell cycle arrest in human MCF7 cells assessed as accumulation of cells at G2/M phase at EC25 after 24 hrs under UV-irradiation by propidium iodide staining-based flow cytometric analysis (reference value: 26.3%); type: functional

Drug uptake [6]: Active
Compound: COc1ccc(-c2nc3c(nc(C)c4ccc(-c5ccccc5)nc43)o2)cc1
Ratio CC50/EC50 (A-375 [1]): >4545
Activity (MCF7 [2]): Active
Ratio CC50/EC50 (HT-29): >4167
CC50 at 72 h [3]: > 50000 nM
Ratio CC50/EC50 (MCF7 [4]): >5000
Activity (MCF7 [5]): 43.1%
selectivity ratio [7]: 72
Activity (MCF7 [8]): inactive
Activity (MCF7 [9]): 42.4%
Activity (MCF7 [10]): 26.9%
EC50 (MCF-10A): 864 nM
Activity (MCF7 [11]): 4.4%
EC50 (A-375 [12]): 11 nM
Activity (MCF7 [13]): 44.1%
selectivity ratio [14]: 79
Activity (MCF7 [15]): Active
Activity (MCF7 [16]): 26.8%
